Experiments:
Rattus norvegicus = test: […] acute inhibition of [14C]cholesterol synthesis in the rat post peroral administration of the test compound at 0.45 mg/kg; type: functional; details: route oral
How it was run: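 Rats given a single oral dose of 0.45 mg/kg; [14C]acetate incorporation into cholesterol measured 1 h after dosing as index of acute cholesterol synthesis inhibition.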

Canis familiaris = test: Compound tested […] for % change of plasma cholesterol in cholestyramine-primed dogs after oral administration at 4 mg/kg; type: functional, Canis lupus familiaris
[1] = biological target: T1, 3-hydroxy-3-methylglutaryl-coenzyme A reductase (Homo sapiens, UniProt P04035); test: The compound was tested in vitro for inhibitory activity against HMG-CoA reductase
T1 sequence (P04035 whole entry): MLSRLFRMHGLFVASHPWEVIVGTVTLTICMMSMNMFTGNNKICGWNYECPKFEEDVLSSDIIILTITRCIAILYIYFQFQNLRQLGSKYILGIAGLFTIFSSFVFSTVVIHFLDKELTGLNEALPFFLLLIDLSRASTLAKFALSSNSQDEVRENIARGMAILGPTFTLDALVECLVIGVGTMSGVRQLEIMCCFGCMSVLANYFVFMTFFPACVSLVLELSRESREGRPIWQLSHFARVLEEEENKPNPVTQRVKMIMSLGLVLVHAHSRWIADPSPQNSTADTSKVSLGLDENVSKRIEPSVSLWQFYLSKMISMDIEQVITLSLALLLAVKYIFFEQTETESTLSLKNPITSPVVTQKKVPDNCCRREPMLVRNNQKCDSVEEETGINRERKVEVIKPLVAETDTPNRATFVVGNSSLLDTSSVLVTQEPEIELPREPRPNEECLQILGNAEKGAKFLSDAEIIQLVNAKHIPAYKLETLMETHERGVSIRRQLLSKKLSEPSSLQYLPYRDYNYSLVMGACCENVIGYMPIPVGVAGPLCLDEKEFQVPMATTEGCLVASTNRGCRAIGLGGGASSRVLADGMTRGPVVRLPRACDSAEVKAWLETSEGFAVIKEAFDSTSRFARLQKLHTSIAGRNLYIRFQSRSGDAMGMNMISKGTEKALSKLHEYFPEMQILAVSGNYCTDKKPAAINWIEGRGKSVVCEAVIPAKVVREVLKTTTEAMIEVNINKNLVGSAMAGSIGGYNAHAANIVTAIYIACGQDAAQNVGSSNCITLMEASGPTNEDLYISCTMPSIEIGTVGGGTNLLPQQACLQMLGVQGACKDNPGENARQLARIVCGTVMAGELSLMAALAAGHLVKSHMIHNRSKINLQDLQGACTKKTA

IC50 [1] [nM]	Structure (SMILES)	Change (Rattus norvegicus) [%]	Change (Canis familiaris) [%]
	CC[C@H](C)C(=O)O[C@H]1C[C@@H](C)C=C2C=C[C@H](C)[C@H](CC[C@@H]3C[C@@H](O)CC(=O)O3)C21 (some centres undefined)	-55	-42
	CCC(C)(C)C(=O)O[C@H]1C[C@@H](C)C=C2C=C[C@H](C)[C@H](CC[C@@H]3C[C@@H](O)CC(=O)O3)C21 (some centres undefined)	-65	-60
	CCC(C)(C)C(=O)O[C@@H]1C2C(=C[C@H](C)[C@@H]1O)C=C[C@H](C)[C@@H]2CC[C@@H]1C[C@@H](O)CC(=O)O1 (some centres undefined)	-45	-36
	CCC(C)(C)C(=O)O[C@@H]1C2C(=C[C@H](C)[C@H]1[C@@H](O)c1ccccc1)C=C[C@H](C)[C@@H]2CC[C@@H]1C[C@@H](O)CC(=O)O1 (some centres undefined)	-25	-31
	CCC(C)(C)C(=O)O[C@@H]1C2C(=C[C@H](C)[C@H]1[C@H](C)O)C=C[C@H](C)[C@@H]2CC[C@@H]1C[C@@H](O)CC(=O)O1 (some centres undefined)	-28	-32
10.8	CCC(C)(C)C(=O)O[C@@H]1C2C(=C[C@H](C)[C@H]1CO)C=C[C@H](C)[C@@H]2CC[C@@H]1C[C@@H](O)CC(=O)O1 (some centres undefined)	-69	0
28.4	CC[C@H](C)C(=O)O[C@H]1CCC=C2C=C[C@H](C)[C@H](CC[C@@H]3C[C@@H](O)CC(=O)O3)[C@H]21 [MEVASTATIN]		
